The record followed here is ChEMBL document CHEMBL4834477, “Synthesis and biological evaluation of novel purinyl quinazolinone derivatives as PI3Kδ-specific inhibitors for the treatment of hematologic malignancies” (Bioorg Med Chem, 2021).

Active and inactive are the calls of the source.

The nature of series [1]: Toxicity in Balb/c nude mouse xenografted with human MOLT-4 cells assessed as changes in body weight at 10 mg/kg, po administered via gavage qd for 57 days. It counts as organism-based. The settings on record: in vivo, 1368 h, dose 10 mg/kg/day, time 57 day. The gist of the method:
(§1)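 MOLT-4 cells (2×10^6 in 0.1 mL D-PBS) implanted subcutaneously on the back of BALB/c-nude mice. Once tumours grew, mice were dosed daily by oral gavage at 10 mg/kg for 57 consecutive days. Tumours measured by caliper, with volume = ½ × […]. Body weight was tracked over the same period.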
(In general: Xenograft models place foreign cells or tissue in a host animal.)

A short description of series [2]: Half life in Sprague-Dawley rat at 3 mg/kg, po measured for 24 hrs by LC-MS/MS analysis. It counts as ADME, organism-based. As to conditions: in vivo. The gist of the method: (§2)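 Sprague-Dawley rats dosed orally at 1 or 3 mg/kg, three animals per group. Blood sampled at 0.25, 0.5, 1, 2, 4, 8 and 24 h post-dose. Plasma separated by centrifugation, extracted and quantified by LC-MS/MS. PK parameters (Cmax, AUClast, Tmax, t1/2) derived by non-compartmental software.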

The nature of series [3]: Cmax in Sprague-Dawley rat at 1 mg/kg, po measured for 24 hrs by LC-MS/MS analysis. As to conditions: in vivo. Further details: route oral, dose 1 mg/kg, time 24 hrs. It counts as ADME, organism-based. The gist of the method: as §2
Series [4] relates to MOLT-4. The experiment in a line: Antitumour activity against human MOLT-4 cells xenografted in Balb/c nude mouse assessed as inhibition of tumour growth at 10 mg/kg, po administered via gavage qd for 57 days. It counts as functional. The settings on record: MOLT-4, po, 1368 h, time 57 day, read-out: TGI. The gist of the method: as §1
The nature of series [5]: Tmax in Sprague-Dawley rat at 3 mg/kg, po measured for 24 hrs by LC-MS/MS analysis. The settings on record: in vivo. In kind it is ADME, organism-based. An outline of the steps: as §2
Series [6] concerns SU-DHL10. The experiment in a line: Induction of apoptosis in human SU-DHL-10 cells assessed as viable cells at 20 uM measured after 24 hrs by AnnexinV-FITC/PI staining based flowcytometry method (reference value: 90%). The settings on record: read-out: Activity. It counts as functional. The gist of the method:
(§3)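 Cells exposed to 20 μM compound for 24 h, washed with cold PBS, and stained with Annexin V-FITC and propidium iodide for 15 min at room temperature. Viable, early apoptotic, late apoptotic and necrotic populations quantified by flow cytometry.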

For series [7], the target named is T1, Phosphatidylinositol 4,5-bisphosphate 3-kinase catalytic subunit delta isoform (Homo sapiens) (UniProt O00329).
T1 sequence (whole entry): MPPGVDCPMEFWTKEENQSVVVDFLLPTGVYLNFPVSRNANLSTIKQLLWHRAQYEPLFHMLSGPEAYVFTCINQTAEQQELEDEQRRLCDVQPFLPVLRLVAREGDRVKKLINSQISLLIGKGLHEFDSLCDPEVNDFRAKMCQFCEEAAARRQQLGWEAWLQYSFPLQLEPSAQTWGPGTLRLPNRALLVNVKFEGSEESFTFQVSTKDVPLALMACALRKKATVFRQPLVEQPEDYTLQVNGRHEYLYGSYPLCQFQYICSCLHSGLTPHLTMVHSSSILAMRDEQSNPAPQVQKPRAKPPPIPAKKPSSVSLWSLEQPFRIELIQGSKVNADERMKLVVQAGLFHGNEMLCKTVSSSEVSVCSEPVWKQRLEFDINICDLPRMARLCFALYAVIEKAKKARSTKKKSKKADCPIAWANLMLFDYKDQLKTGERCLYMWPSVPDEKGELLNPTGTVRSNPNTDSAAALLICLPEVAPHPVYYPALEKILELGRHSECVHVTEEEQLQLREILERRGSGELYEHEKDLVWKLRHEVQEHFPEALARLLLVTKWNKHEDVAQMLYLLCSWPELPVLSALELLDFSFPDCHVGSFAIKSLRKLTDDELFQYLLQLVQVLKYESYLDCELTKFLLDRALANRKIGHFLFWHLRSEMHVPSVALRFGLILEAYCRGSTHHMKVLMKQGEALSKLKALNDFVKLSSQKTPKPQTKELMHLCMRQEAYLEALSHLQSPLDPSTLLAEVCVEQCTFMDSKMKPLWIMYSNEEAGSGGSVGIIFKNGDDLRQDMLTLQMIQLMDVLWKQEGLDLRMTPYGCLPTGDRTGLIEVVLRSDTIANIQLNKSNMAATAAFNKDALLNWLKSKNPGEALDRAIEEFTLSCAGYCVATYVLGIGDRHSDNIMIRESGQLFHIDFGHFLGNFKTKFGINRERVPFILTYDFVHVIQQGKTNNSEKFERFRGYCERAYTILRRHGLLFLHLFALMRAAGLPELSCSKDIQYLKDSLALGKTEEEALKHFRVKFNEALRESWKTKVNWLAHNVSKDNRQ
Briefly: Inhibition of PI3Kdelta in human SU-DHL-5 cells assessed as inhibition of S6 phosphorylation at 1 to 5 uM measured after 3 hrs by western blot assay. In kind it is cell-based. The settings on record: dose 1-5 µM. An outline of the steps:
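Treatment lasted 3 h: SUDHL-5 at 1 μM, MOLT-4 at 5 μM. Cells washed twice in cold PBS and lysed. Proteins resolved on 10–12% SDS-PAGE and blotted to PVDF. Probed for p-AKT S473, p-AKT T308, p-S6 and p-4E-BP1, with β-actin as loading control.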
(A western blot detects proteins with antibodies after separation by electrophoresis.)

The subject of series [8] is SU-DHL10. Briefly: Induction of apoptosis in human SU-DHL-10 cells assessed as late apoptotic cells at 20 uM measured after 24 hrs by AnnexinV-FITC/PI staining based flowcytometry method (reference value: 3.48%). It counts as functional. The gist of the method: as §3
A short description of series [9]: Tmax in Sprague-Dawley rat at 1 mg/kg, po measured for 24 hrs by LC-MS/MS analysis. In kind it is ADME, organism-based. As to conditions: in vivo. The gist of the method:
as §2

In series [10] the test system is SU-DHL-5. The experiment in a line: Antiproliferative activity against human SU-DHL-5 cells assessed as cell viability at 10 uM by CellTiter-Glo luminescent cell viability assay (reference value: 100%). It counts as functional. As to conditions: read-out: Activity.
Series [11] addresses Phosphatidylinositol 4,5-bisphosphate 3-kinase catalytic subunit beta isoform (Homo sapiens, UniProt P42338). Briefly: Inhibition of recombinant human full length His-tagged p110beta expressed in baculovirus expression system measured after 60 mins in presence of ATP by ATP-competitive binding assay. The gist of the method: (§4)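 SelectScreen ATP-competitive assay using 10-point titration with 1 μM top final compound concentration. Kinase, substrate and ATP mixed in 30 mM HEPES buffer and reacted 60 min. IC50 taken as the mean of three independent experiments.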

Series [12] concerns the target Phosphatidylinositol 4,5-bisphosphate 3-kinase catalytic subunit gamma isoform (Homo sapiens, UniProt P48736). Briefly: Inhibition of recombinant human full length His-tagged p110gamma expressed in baculovirus expression system measured after 60 mins in presence of ATP by ATP-competitive binding assay. The gist of the method: as §4
For series [13], the system named is SU-DHL-5. Briefly: Antiproliferative activity against human SU-DHL-5 cells assessed as reduction in cell viability at 10 uM by CellTiter-Glo luminescent cell viability assay relative to idelalisib. In kind it is functional. The gist of the method:
(§5)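 Cells were seeded at 5x10^4 per well and exposed to the compound at a single concentration: 10 μM for SUDHL-5 and 20 μM for MOLT-4. CellTiter-Glo reagent was added 1:1, mixed for 2 min to lyse the cells, and held 10 min at room temperature before reading luminescence. Readings were background-subtracted and normalized to control wells.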
(In ATP-based viability assays light output follows the ATP content of the culture.)

The species entered for the next series is Homo sapiens. The experiment in a line: Selectivity ratio of IC50 for recombinant human full length His-tagged p110gamma expressed in baculovirus expression system to IC50 for recombinant human full length His-tagged p110delta/p85alpha expressed in baculovirus expression system.
Series [14] deals with MOLT-4. Briefly: Antiproliferative activity against human MOLT-4 cells assessed as reduction in cell viability at 20 uM by CellTiter-Glo luminescent cell viability assay relative to idelalisib. In kind it is functional. An outline of the steps: as §5

Sequence of Phosphatidylinositol 4,5-bisphosphate 3-kinase catalytic subunit beta isoform (P42338 whole entry, canonical isoform): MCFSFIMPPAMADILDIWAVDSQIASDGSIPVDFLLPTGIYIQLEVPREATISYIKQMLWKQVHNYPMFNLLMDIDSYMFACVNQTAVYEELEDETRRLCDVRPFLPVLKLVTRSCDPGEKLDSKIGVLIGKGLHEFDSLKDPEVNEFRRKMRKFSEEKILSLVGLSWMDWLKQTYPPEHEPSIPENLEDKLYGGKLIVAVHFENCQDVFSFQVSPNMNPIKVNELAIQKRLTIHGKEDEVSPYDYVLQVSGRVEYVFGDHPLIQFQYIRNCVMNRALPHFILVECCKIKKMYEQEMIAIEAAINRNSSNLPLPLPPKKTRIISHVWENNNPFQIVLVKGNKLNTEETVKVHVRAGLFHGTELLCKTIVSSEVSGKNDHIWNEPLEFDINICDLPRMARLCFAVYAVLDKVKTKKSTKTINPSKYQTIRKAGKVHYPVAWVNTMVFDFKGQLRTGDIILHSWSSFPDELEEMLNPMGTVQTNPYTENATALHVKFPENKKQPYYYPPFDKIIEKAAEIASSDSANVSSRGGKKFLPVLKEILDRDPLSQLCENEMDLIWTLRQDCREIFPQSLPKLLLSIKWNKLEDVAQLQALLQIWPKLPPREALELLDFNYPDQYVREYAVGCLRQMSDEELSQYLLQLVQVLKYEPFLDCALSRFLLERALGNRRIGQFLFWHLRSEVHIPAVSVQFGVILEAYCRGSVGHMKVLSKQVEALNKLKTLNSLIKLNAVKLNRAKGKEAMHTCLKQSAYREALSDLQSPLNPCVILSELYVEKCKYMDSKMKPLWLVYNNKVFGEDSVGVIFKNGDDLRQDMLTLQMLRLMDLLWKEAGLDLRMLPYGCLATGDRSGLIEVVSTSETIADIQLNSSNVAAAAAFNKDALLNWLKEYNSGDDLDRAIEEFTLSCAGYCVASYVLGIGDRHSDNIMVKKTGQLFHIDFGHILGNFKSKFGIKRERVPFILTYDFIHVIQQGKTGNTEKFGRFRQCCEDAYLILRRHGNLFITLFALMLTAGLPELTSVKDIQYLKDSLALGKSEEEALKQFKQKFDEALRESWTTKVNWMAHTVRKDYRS
Sequence of Phosphatidylinositol 4,5-bisphosphate 3-kinase catalytic subunit gamma isoform (P48736 whole entry, canonical isoform): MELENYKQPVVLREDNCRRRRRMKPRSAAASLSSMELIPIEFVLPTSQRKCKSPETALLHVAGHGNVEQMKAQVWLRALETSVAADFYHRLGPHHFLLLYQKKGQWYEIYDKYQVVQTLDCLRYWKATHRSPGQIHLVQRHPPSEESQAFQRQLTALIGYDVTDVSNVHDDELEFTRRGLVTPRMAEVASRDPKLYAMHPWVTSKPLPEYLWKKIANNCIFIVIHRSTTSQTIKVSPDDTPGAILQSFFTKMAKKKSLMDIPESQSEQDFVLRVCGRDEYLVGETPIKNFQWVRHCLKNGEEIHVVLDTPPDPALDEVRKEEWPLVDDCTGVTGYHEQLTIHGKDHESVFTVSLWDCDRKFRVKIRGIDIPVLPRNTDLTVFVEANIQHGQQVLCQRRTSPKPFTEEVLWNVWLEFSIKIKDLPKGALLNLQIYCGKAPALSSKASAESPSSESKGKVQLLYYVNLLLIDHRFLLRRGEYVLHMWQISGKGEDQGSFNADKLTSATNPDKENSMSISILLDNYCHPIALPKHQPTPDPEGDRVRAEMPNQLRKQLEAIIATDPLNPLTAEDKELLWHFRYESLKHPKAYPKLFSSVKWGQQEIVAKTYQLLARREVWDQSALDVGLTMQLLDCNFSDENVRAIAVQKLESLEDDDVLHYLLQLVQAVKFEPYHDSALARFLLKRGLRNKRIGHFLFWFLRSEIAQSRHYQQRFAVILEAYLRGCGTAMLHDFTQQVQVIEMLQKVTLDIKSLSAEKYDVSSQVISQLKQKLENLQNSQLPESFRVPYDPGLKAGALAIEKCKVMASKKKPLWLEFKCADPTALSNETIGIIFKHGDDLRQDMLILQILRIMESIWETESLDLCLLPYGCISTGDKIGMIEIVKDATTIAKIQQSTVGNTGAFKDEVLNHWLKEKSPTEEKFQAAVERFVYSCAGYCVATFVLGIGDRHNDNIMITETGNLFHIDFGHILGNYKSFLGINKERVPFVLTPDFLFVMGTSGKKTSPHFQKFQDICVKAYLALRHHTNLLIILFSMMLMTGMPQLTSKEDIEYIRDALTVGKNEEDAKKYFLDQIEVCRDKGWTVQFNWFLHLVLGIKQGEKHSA

Turning to `O=c1c2c(F)cccc2nc([C@@H](Nc2ncnc3nc[nH]c23)C2CC2)n1-c1ccccc1`, the Activity entry in series [1] is reported as “Non-Toxic”; in the series with SU-DHL10 [8] it was 24.2%. Moreover, the half-life in series [2] was 7.7 h. The compound further displayed a Cmax in series [3] of 18.3 ng/mL. The inhibition in vivo at 10 mg/kg/day in the series on MOLT-4 [4] worked out at 55.1%. Besides, the Tmax in series [5] is 1 h; in [9] it was 0.5 h. The viability at 20 µM with SU-DHL10 [6] worked out at 19.7%. In addition, the inhibition result in series [7] was “Active”. Further, the viability at 10 µM with SU-DHL-5 [10] turned out to be 34.8%. The IC50 was found to be 199 nM in [11] and 19.1 nM in [12].

For the compound `Cc1cccc2nc([C@@H](Nc3ncnc4nc[nH]c34)C3CC3)n(-c3ccccc3)c(=O)c12`, the “fold change (FC)” value with SU-DHL-5 [13] and with MOLT-4 [14] was 5 in each case. In addition, the Activity result is “Non-Toxic” in [1] and 45.9% in the series with SU-DHL10 [8]. Besides, the half-life in [2] is 8.3 h. Moreover, in the series on MOLT-4 [4], the inhibition in vivo at 10 mg/kg/day amounted to 56.7%. Besides, the Tmax in series [5] turned out to be 0.5 h. The viability at 20 µM in the series with SU-DHL10 [6] worked out at 15%. Besides, in [7], the inhibition result is “Active”. The Ratio IC50 in the series listed under Homo sapiens is 95.5. The viability at 10 µM in the series on SU-DHL-5 [10] came out at 20.2%.

By half-life is commonly meant the time needed for the level to fall by half in the phase considered. Lower therefore signals rapid decline. As a reminder, the Cmax is the highest concentration seen after dosing. For orientation: Tmax means the time at which the peak concentration occurs. Broadly, the IC50 is the midpoint of a concentration-inhibition curve.
